Data from ChEMBL document CHEMBL4219253, “Positive Modulators of the N-Methyl-d-aspartate Receptor: Structure-Activity Relationship Study of Steroidal 3-Hemiesters” (J Med Chem, 2018).
pEC50: −log10 of the molar value.

Assays:
Format in all cases: cell-based
[1] = molecular target: T1, Glutamate NMDA receptor; Grin1/Grin2b (Rattus norvegicus) (UniProt P35439+Q00960); assay: Positive allosteric modulation of recombinant rat GluN1alpha/GluN2B receptor expressed in HEK293 cells assessed as potentiation of glutamate-induced current response at 1 to 100 uM at holding potential -60mV by whole cell voltage clamp method relative to control
In short: (§1)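 HEK293 cells transfected with GluN1-1a, the GluN2 subunit and GFP. Whole-cell voltage clamp at -60 mV, series resistance <10 MΩ, 80-90% compensation, room temperature (21–25 °C). Compound is co-applied with 1 µM glutamate by multibarrel fast perfusion (exchange ~10 ms). DMSO is held at 1% in all test and control solutions. Readout is % potentiation of the glutamate-evoked current.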

[2] = molecular target: Glutamate NMDA receptor; Grin1/Grin2b (Rattus norvegicus, UniProt P35439+Q00960); assay: Positive allosteric modulation of recombinant rat GluN1alpha/GluN2B receptor expressed in HEK293 cells assessed as potentiation of glutamate-induced current response at holding potential -60mV by whole cell voltage clamp method
In short: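 HEK293 cells transfected with GluN1-1a, GluN2A, 2B, 2C or 2D and GFP cDNA. Whole-cell voltage clamp at -60 mV, 21–25 °C, series resistance <10 MΩ compensated 80–90%. Compound co-applied with 1 µM glutamate by fast multibarrel perfusion. DMSO 1% in all solutions. At least four cells per point.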

[3] = molecular target: Glutamate NMDA receptor; Grin1/Grin2a (Rattus norvegicus) (UniProt P35439+Q00959); assay: Positive allosteric modulation of recombinant rat GluN1alpha/GluN2A receptor expressed in HEK293 cells assessed as potentiation of glutamate-induced current response at 100 uM at holding potential -60mV by whole cell voltage clamp method relative to control; in short: as §1
[4] = molecular target: T1, Glutamate NMDA receptor; Grin1/Grin2b (Rattus norvegicus); assay: Positive allosteric modulation of recombinant rat GluN1alpha/GluN2B receptor expressed in HEK293 cells assessed as potentiation of glutamate-induced current response at 100 uM at holding potential -60mV by whole cell voltage clamp method relative to control; in short: as §1
[5] = molecular target: Ionotropic glutamate receptor NMDA 1/2D (Rattus norvegicus) (UniProt P35439+Q62645); assay: Positive allosteric modulation of recombinant rat GluN1alpha/GluN2D receptor expressed in HEK293 cells assessed as potentiation of glutamate-induced current response at 100 uM at holding potential -60mV by whole cell voltage clamp method relative to control; in short: as §1
[6] = molecular target: Glutamate NMDA receptor; Grin1/Grin2c (Rattus norvegicus) (UniProt P35439+Q00961); assay: Positive allosteric modulation of recombinant rat GluN1alpha/GluN2C receptor expressed in HEK293 cells assessed as potentiation of glutamate-induced current response at 100 uM at holding potential -60mV by whole cell voltage clamp method relative to control; in short: as §1
[7] = molecular target: T1, Glutamate NMDA receptor; Grin1/Grin2b (Rattus norvegicus); assay: Positive allosteric modulation of recombinant rat GluN1alpha/GluN2B receptor expressed in HEK293 cells assessed as potentiation of glutamate-induced current response at 0.3 to 300 uM at holding potential -60mV by whole cell voltage clamp method relative to control; in short: as §1
[8] = molecular target: T1, Glutamate NMDA receptor; Grin1/Grin2b (Rattus norvegicus); assay: Positive allosteric modulation of recombinant rat GluN1alpha/GluN2B receptor expressed in HEK293 cells assessed as potentiation of glutamate-induced current response at 1 to 300 uM at holding potential -60mV by whole cell voltage clamp method relative to control

| SMILES | Emax [1] | pEC50 [2] | Emax [7] | further results |
| --- | --- | --- | --- | --- |
| C[C@]12CC[C@H](OC(=O)CCCCCCCC(=O)O)CC1=CC[C@@H]1[C@@H]2CC[C@]2(C)C(=O)CC[C@@H]12 | 226% | 4.42 |  |  |
| CC(=O)[C@H]1CC[C@H]2[C@@H]3CC=C4C[C@@H](OS(=O)(=O)O)CC[C@]4(C)[C@H]3CC[C@]12C.c1ccncc1 | 116% |  |  | Activity [3]: 107%; Activity [4]: 78%; Activity [5]: -48%; Activity [6]: -47% |
| C[C@@]12CCC[C@H]1[C@@H]1CC=C3C[C@@H](OC(=O)CCCC(=O)O)CC[C@]3(C)[C@H]1CC2 |  | 5.28 | 348% |  |
| C[C@@]12CCC[C@H]1[C@@H]1CC=C3C[C@@H](OC(=O)CCCCCC(=O)O)CC[C@]3(C)[C@H]1CC2 |  | 5.74 | 109% |  |
| C[C@@]12CCC[C@H]1[C@@H]1CC=C3C[C@@H](OC(=O)CCC(=O)O)CC[C@]3(C)[C@H]1CC2 |  | 5.13 | 452% |  |
| CC(=O)[C@H]1CC[C@H]2[C@@H]3CC=C4C[C@@H](OC(=O)CC(=O)O)CC[C@]4(C)[C@H]3CC[C@]12C | 108% | 4.40 |  |  |
| CC[C@H]1CC[C@H]2[C@@H]3CC=C4C[C@@H](OC(=O)CCCC(=O)O)CC[C@]4(C)[C@H]3CC[C@]12C |  | 5.00 | 209% |  |
| CC(=O)[C@H]1CC[C@H]2[C@@H]3CC=C4C[C@@H](OC(=O)CCCCCCC(=O)O)CC[C@]4(C)[C@H]3CC[C@]12C | 156% | 4.71 |  |  |
| CC(=O)[C@H]1CC[C@H]2[C@@H]3CC=C4C[C@@H](OC(=O)CCC(=O)O)CC[C@]4(C)[C@H]3CC[C@]12C [PREGNENOLONE SUCCINATE] | 177% | 4.56 |  | Activity [4]: 267% |
| C[C@@]12CCC[C@H]1[C@@H]1CC=C3C[C@@H](OC(=O)CCCCC(=O)O)CC[C@]3(C)[C@H]1CC2 |  | 5.55 | 191% |  |
| CC[C@H]1CC[C@H]2[C@@H]3CC=C4C[C@@H](OC(=O)CC(=O)O)CC[C@]4(C)[C@H]3CC[C@]12C |  | 4.97 | 71% |  |
| CC[C@H]1CC[C@H]2[C@@H]3CC=C4C[C@@H](OC(=O)CCCCC(=O)O)CC[C@]4(C)[C@H]3CC[C@]12C |  | 4.76 | 60% |  |
| C[C@]12CC[C@H](OC(=O)CCCCC(=O)O)CC1=CC[C@@H]1[C@@H]2CC[C@]2(C)C(=O)CC[C@@H]12 |  | 3.96 |  | Emax [8]: 180% |
| C[C@@]12CCC[C@H]1[C@@H]1CC=C3C[C@@H](OC(=O)CC(=O)O)CC[C@]3(C)[C@H]1CC2 |  | 5.33 | 236% |  |
| C[C@]12CC[C@H](OC(=O)CCCC(=O)O)CC1=CC[C@@H]1[C@@H]2CC[C@]2(C)C(=O)CC[C@@H]12 |  | 3.82 |  | Emax [8]: 154% |
| C[C@]12CC[C@H](OC(=O)CCCCCC(=O)O)CC1=CC[C@@H]1[C@@H]2CC[C@]2(C)C(=O)CC[C@@H]12 | 187% | 4.08 |  |  |
| C[C@]12CC[C@H](OC(=O)CCCCCCC(=O)O)CC1=CC[C@@H]1[C@@H]2CC[C@]2(C)C(=O)CC[C@@H]12 | 189% | 4.31 |  |  |
| CC(=O)[C@H]1CC[C@H]2[C@@H]3CC=C4C[C@@H](OC(=O)CCCC(=O)O)CC[C@]4(C)[C@H]3CC[C@]12C | 183% | 4.72 |  | Activity [4]: 460% |
| CC(=O)[C@H]1CC[C@H]2[C@@H]3CC=C4C[C@@H](OC(=O)C(=O)O)CC[C@]4(C)[C@H]3CC[C@]12C | 93% | 4.31 |  |  |
| C[C@]12CC[C@H](OC(=O)CCCCCCCCC(=O)O)CC1=CC[C@@H]1[C@@H]2CC[C@]2(C)C(=O)CC[C@@H]12 | 165% | 4.79 |  |  |
| CC(=O)[C@H]1CC[C@H]2[C@@H]3CC=C4C[C@@H](OC(=O)CCCCCC(=O)O)CC[C@]4(C)[C@H]3CC[C@]12C | 191% | 4.74 |  | Activity [4]: 458% |
| CC[C@H]1CC[C@H]2[C@@H]3CC=C4C[C@@H](OC(=O)CCCCCC(=O)O)CC[C@]4(C)[C@H]3CC[C@]12C |  | 4.58 | 48% |  |
| CC[C@H]1CC[C@H]2[C@@H]3CC=C4C[C@@H](OC(=O)CCC(=O)O)CC[C@]4(C)[C@H]3CC[C@]12C |  | 5.00 | 133% |  |
